Assay outcomes as filed in PubChem BioAssay.
CHO parental Ca: signal in parental CHO cells, OX1R antagonist counter-screen; parental CHO-K1, ATP-induced calcium, Fluo-8 fluorescence; AID 463079; actives 0.63% (n = 330,000); inhibition, % at 5.6 µM;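 active = inhibition above that plate's mean sample inhibition plus 3 SD, cut at about 26% in these data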;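 note: 0% = ATP-challenged DMSO wells and 100% = DMSO wells without ATP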
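Material – parental CHO cells · Reagent – ATP stimulus · Compound – single nominal dose of 5.6 µM per compound · Detection – Fluo-8 fluorescence · Read-out basis – percent inhibition of calcium signal · Controls – ATP-challenged DMSO wells low, unchallenged DMSO wells high · Repeats – no replicates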
OX1R antag-1: blocks the human orexin 1 receptor; inhibition, % at 5 µM; actives 0.43% (n = 330,000); CHO/OX1R cells, Fluo-8 calcium fluorescence, orexin A; AID 434989;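 active = inhibition above its plate's threshold, mean inhibition of all tested compounds on the plate plus 3 SD, cut at about 37% in these data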;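 note: 0% = orexin A challenge wells and 100% = SB-334867-A antagonist wells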
Target sequence (O43613 whole entry, looked up): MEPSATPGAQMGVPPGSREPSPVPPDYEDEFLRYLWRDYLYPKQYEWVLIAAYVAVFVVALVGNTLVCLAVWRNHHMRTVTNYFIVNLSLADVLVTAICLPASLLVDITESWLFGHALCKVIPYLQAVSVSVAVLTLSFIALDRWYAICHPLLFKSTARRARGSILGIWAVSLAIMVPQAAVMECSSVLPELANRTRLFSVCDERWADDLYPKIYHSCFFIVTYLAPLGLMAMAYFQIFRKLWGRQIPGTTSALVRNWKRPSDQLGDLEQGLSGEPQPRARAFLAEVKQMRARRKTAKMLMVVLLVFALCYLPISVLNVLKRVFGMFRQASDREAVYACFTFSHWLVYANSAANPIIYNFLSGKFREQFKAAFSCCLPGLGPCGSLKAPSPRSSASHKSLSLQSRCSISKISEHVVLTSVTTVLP
OX1R antag-2: antagonists of human orexin 1 receptor (OX1R). O43613. OX1R-expressing cells, FRET antagonist read-out. inhibition, % at 6.6 µM. actives 1.8% (n = 330,000). AID 485270; in the data active = inhibition mostly above about 38%, no sharp cut-off; inactive = mostly below about 40%;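 note: 0% = agonist challenge alone and 100% = reference antagonist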
GPR7 antag: human neuropeptides B/W receptor 1 antagonism | P48145 | GPR7-expressing cells, fluorescence antagonist assay | inhibition, % at 4.4 µM | actives 1.1% (n = 290,000); in the data active = inhibition above about 16%, passing the limit was not always enough;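 note: cells stimulated with the agonist NPW; 0% = agonist with vehicle and 100% = vehicle without agonist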
TAAR1 antagonist: human TAAR1 antagonism | Q96RJ0 | CHO RD-HGA16 TAAR1, Fluo-8 calcium fluorescence, antagonist | inhibition, % at 3 µM | actives 1.5% (n = 360,000);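 active = inhibition above a per-plate cutoff, the mean inhibition of test compounds on that plate plus 3 SD, cut at about 49% in these data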;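 note: 0% = DMSO plus EC80 beta-PEA response and 100% = DMSO alone without agonist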
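System: RD-HGA16 CHO cells with stable hTAAR1 and Gα16 | Probe or stimulus: EC80 β-phenethylamine stimulus | Dosing: 3 µM, single point | Times: Dye loading 75 min at 37 °C, then 30 min room temperature | Measured by: Fluo-8 calcium-sensitive fluorescence | Read-out basis: % inhibition of agonist calcium response | Replicates: n of 1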
TAAR1 agonist: agonists of human TAAR1; AID 624467; CHO RD-HGA16 TAAR1, Fluo-8 calcium fluorescence; vehicle wells 0%, saturating PEA agonist 100%; activation, % at 3 µM; Q96RJ0; actives 0.99% (n = 360,000);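 active = activation above the mean activation of all test compounds in the run plus 3 SD, cut at about 38% in these data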
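Test system: RD-HGA16 (CHO) cells co-expressing Gα16 and hTAAR1 | Doses: Single dose, 3 µM | Schedule: 17-24 h seeding, 75 min 37 °C dye, 30 min RT | Evaluation: % activation from peak over basal fluorescence ratio, DMSO-to-PEA scaled | Technique: Kinetic Fluo-8 calcium fluorescence | Benchmarks: Low control DMSO, high control PEA (EC100)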
An asterisk follows results filed as active; / = not tested or not shown. Sampled rows, rich in hits. Any-hit rate of the full collection: about 4.5%.

SMILES | CHO parental Ca | OX1R antag-1 | OX1R antag-2 | GPR7 antag | TAAR1 antagonist | TAAR1 agonist
Cc1nn(-c2ccccc2)c(N)c1N=Nc1cccnc1 | -10 | -20 | 54* | 0 | 3 | 3
O=C(C#Cc1ccccc1)c1cccc([N+](=O)[O-])c1 | 36* | 13 | 17 | -2 | 28 | 2
O=[N+]([O-])c1c(NCCCO)cc(Sc2nc3ccccc3s2)c2nonc12 | 51* | 54* | 45* | 4 | / | /
Cc1cc2ncc(C(=O)Nc3ccccc3)c(C)n2n1 | -15 | -22 | 9 | -15 | -3 | 2
O=C(NCCc1c[nH]c2ccccc12)c1c(Cl)nc2sccn12 | -2 | -21 | 39 | -8 | 23 | 39*
Nc1nn(-c2ccccc2)c(N)c1N=Nc1ccc2c(c1)OCO2 | -10 | -7 | 12 | 24* | 8 | 0
CN1CCN(S(=O)(=O)c2ccc([N+](=O)[O-])cc2)CC1 | 0 | -3 | 31* | -21 | -11 | 4
CCCCCCCCN1C(=O)[C@@H](CC(=O)NCC2CCCCC2)C[C@@]2(C(=O)OC)C1=C[C@H](C(C)(C)C)O[C@@H]2C | / | / | / | / | -28 | 4
CCN(CC)c1ccc(-c2sc(Nc3ccccc3)n[n+]2-c2ccc(F)cc2)cc1 | -11 | -11 | 15 | 6 | 24 | 49*
CCCC1NC(=O)c2cc3ccccc3cc2-n2c1nc1ccc(F)cc1c2=O (centres undefined) | / | / | / | / | 15 | 4
O=C(O)CCc1ccc(S(=O)(=O)Nc2cc(C(F)(F)F)ccc2N2CCCC2)cc1 | / | / | / | / | 3 | 2
Cn1c(CNC(=O)CCNC(=O)c2ccc(F)c(F)c2)cc(=O)n(C)c1=O | -6 | -10 | 0 | 3 | -2 | 2
CCOC(=O)c1ccc(NC(=S)N2CCCC(C(=O)OCC)C2)cc1 (centres undefined) | -20 | -28 | 23 | -15 | 37 | 36
O=C(NCCc1ccc(Cl)cc1)c1ccc2c(=O)[nH]c3c(C(=O)NCC4CCCO4)sc(=S)n3c2c1 (centres undefined) | / | / | / | / | 1 | -1
Cc1ccc(S(=O)(=O)N2CCN(c3ccc(N4CCOCC4)nn3)CC2)cc1[N+](=O)[O-] | -23 | -8 | 24 | / | -20 | -1
CC(=O)NC1=C(N(C)C2CCS(=O)(=O)C2)C(=O)c2ccccc2C1=O (centres undefined) | -8 | -9 | 70* | -6 | -4 | 1
CC(C)CNC(=S)NC(=O)c1csc([N+](=O)[O-])c1 | -20 | -22 | 15 | 1 | -7 | -2
COc1cc(/C=C/c2[nH]c(=O)[nH]c(=O)c2[N+](=O)[O-])cc([N+](=O)[O-])c1O | -12 | -12 | 63* | 0 | -15 | 4
CCN(CC)C(=O)c1ccc2nc(-c3ccccc3)c(-c3ccccc3)nc2c1 | -8 | -37 | 23 | -7 | -9 | 10
Cc1cc(-c2ccc(C(C)C)c(S(=O)(=O)N3CC(=O)Nc4ccccc43)c2)on1 | -8 | -2 | 39* | -4 | -19 | 0
Cc1ccc(C2c3c(n[nH]c3C)C(=O)N2Cc2ccccc2)cc1 (centres undefined) | / | / | / | / | -23 | -3
CN1CCS/C1=C\C=C1/SC(=S)N(CC(=O)O)C1=O | / | / | / | 8 | 12 | 45*
O=C(c1ccco1)N1CCN(C(=O)c2ccco2)CC1 | / | / | / | / | -23 | 0
Cc1ccc2nc3c(cc(C(=O)NC4CCCC4)c(=N)n3CCCn3ccnc3)c(=O)n2c1 | -7 | -1 | 84* | -11 | / | /
CC1(C)CC(N2CCN(Cc3ccccc3)CC2)=CC(=[N+]2CCCCC2)C1 | 14 | -10 | 5 | -8 | -12 | -1
SMILES | CHO parental Ca | OX1R antag-1 | OX1R antag-2 | GPR7 antag | TAAR1 antagonist | TAAR1 agonist
COC(=O)c1[nH]c2ccccc2c1NC(=O)CNC1CCCCC1 | -19 | -34 | 23 | -4 | 61* | 21
Cc1ccc(Cn2c(=N)c(C(=O)NCC3CCCO3)cc3c(=O)n4ccccc4nc32)cc1 (centres undefined) | -8 | -11 | 56* | -2 | 6 | -4
NCCCC[C@@H]1NC(=O)c2cc([N+](=O)[O-])cc(I)c2SC[C@@H](C(N)=O)NC(=O)[C@H](Cc2ccc(O)cc2)NC1=O | 8 | -16 | 73* | 9 | / | /
Cc1ccc2c(Cl)c(Cc3ccccc3)c(=S)[nH]c2n1 | / | / | / | / | -24 | 0
Nc1ccc(CCc2ccccn2)cc1 | / | / | / | / | -10 | 7
O=C(NCC(c1ccco1)N1CCc2ccccc2C1)c1cccc([N+](=O)[O-])c1 (centres undefined) | -24 | 3 | 27 | / | 16 | 2
COc1ccc(S(=O)(=O)N2CCCCC2)cc1NC(=O)c1cncc(Br)c1 | -4 | -18 | 2 | / | 1 | 3
CCCNC(=O)N[C@H]1C=C[C@H](CC(=O)NC2CCCCC2)O[C@@H]1CO | / | / | / | / | 2 | 0
O=C(Nc1ccc(Cl)cc1)NC1CCCCC1Cc1ccco1 (centres undefined) | 14 | -2 | 47* | -11 | 26 | 12
Cc1cc(C)nc(N2CCCC(C(=O)Nc3ccc4c(c3)OCO4)C2)n1 (centres undefined) | -8 | -10 | 1 | 5 | 67* | 38*
Cc1cc(C)c(S(=O)(=O)N(C)CC(=O)NCc2cccnc2)c(C)c1 | -5 | -9 | 11 | 2 | -9 | 10
CCOC(=O)N1CCN(C(=O)c2cc(COc3ccc4ncccc4c3)on2)CC1 | 28* | 22 | 12 | -2 | -11 | 9
CC(C)=C(C#N)c1nc2ccccc2s1 | 50* | 74* | 9 | 2 | 17 | 13
Cc1c(NC(=O)/C=C/c2cn(-c3ccccc3)nc2-c2ccccc2)c(=O)n(-c2ccccc2)n1C | -29 | -14 | 22 | -7 | 52* | 12
COc1ccc(C2C(C(C)=O)=C(C)N=c3s/c(=C\c4cc(C)n(C)c4C)c(=O)n32)c(OC)c1 (centres undefined) | 21 | 22 | 8 | -6 | 30 | 41*
C=CCN1C(=O)C2(NC(=O)c3ccccc3N2)c2ccccc21 (centres undefined) | -3 | 12 | 8 | 5 | 7 | 2
Cc1cc(=O)oc2c3c(cc(OCC(=O)NCc4cccnc4)c12)OC(C)(C)CC3 | -20 | -36 | 11 | 3 | -3 | 2
COCCn1c(C)cc(C(=O)CSc2nc(C)cc(C)c2C#N)c1C | 10 | -1 | 27 | -12 | 17 | 6
COc1ccc(-c2csc3nc(C)n(-n4cccc4)c(=O)c23)cc1 | -14 | -16 | 18 | -10 | 1 | 2
CC1=C(C/C=C(\C)CCC[C@H](C)CCC[C@H](C)CCCC(C)C)C(=O)c2ccccc2C1=O | 9 | -8 | 24 | / | -16 | 3
COC(=O)c1ccc(C(=O)N2CCCCCC2(C)C(=O)NC(C)C)cc1 (centres undefined) | / | / | / | / | 11 | -1
